Test results as given in ChEMBL document CHEMBL1177850, “Design, synthesis and antiproliferative activity of styryl lactones related to (+)-goniofufurone” (Eur J Med Chem, 2010).

Columns and labels:
Assay type in all cases: functional, cell-based
[1] = test system: Raji; assay: Antiproliferative activity against human Raji cells after 72 hrs by MTT assay
Method in brief: (§1)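 Exponentially growing cells were counted by trypan blue exclusion and seeded at 10^4 cells/well in 96-well plates to keep growth logarithmic. Cells were exposed to compound for 72 h, then read by tetrazolium (MTT) colorimetry. Values are means (SD) of three independent experiments, each in quadruplicate.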

[2] = test system: HeLa; assay: Antiproliferative activity against human HeLa cells after 72 hrs by MTT assay
Method in brief: (§2)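 Seeded at 5 × 10^3 cells/well in 96-well plates after harvesting in exponential growth and trypan blue counting. MRC-5 are normal foetal lung fibroblasts. Exposure was 72 h, with MTT colorimetric read-out. Results are means (SD) of three independent experiments done in quadruplicate.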

[3] = test system: HL-60; assay: Antiproliferative activity against human HL60 cells after 72 hrs by MTT assay; details: HL-60, 72 h
Method in brief: as §1, with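 “colorimetry. IC50 is the concentration giving 50% growth inhibition versus untreated control.” for “colorimetry.”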

[4] = test system: K562; assay: Antiproliferative activity against human K562 cells after 72 hrs by MTT assay; details: K562, 72 h; method in brief: as §1
[5] = test system: MRC5; assay: Antiproliferative activity against human MRC5 cells after 72 hrs by MTT assay; details: MRC5, 72 h; method in brief: as §2
[6] = test system: Jurkat; assay: Antiproliferative activity against human Jurkat cells after 72 hrs by MTT assay
Method in brief: as §1, with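 “colorimetry. IC50 is the concentration giving 50% growth inhibition versus untreated control.” for “colorimetry.”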

Row | Compound | IC50 [1] [µM] | IC50 [2] [µM] | IC50 [3] [µM] | IC50 [4] [µM] | IC50 [6] [µM] | IC50 [5] [µM]
1 | O=C1C[C@H]2O[C@H]([C@H](O)c3ccccc3)[C@H](O)[C@H]2O1 | 18.4 | 8.32 | > 100 | 0.41 | 32.5 | > 100
2 | O=C(/C=C/c1ccccc1)O[C@H](c1ccccc1)[C@H]1O[C@@H]2CC(=O)O[C@@H]2[C@H]1O [(+)-CRASSALACTONE C] |  |  | > 100 | 3.56 |  | > 100

Compounds with a lower IC50 [3], results first:

Row | IC50 [1] [µM] | IC50 [2] [µM] | IC50 [3] [µM] | IC50 [4] [µM] | IC50 [6] [µM] | Compound | IC50 [5] [µM]
3 | 2.21 | 2.34 | 0.09 | 0.54 | 2.23 | O=C1CC[C@@H]([C@@H](O)[C@H](O)[C@H](O)c2ccccc2)O1 | > 100
4 | 1.01 | 5.69 | 0.12 | 0.23 | 0.36 | O=C1C[C@H]2O[C@H]([C@H](OC(=O)c3ccccc3)c3ccccc3)[C@H](O)[C@H]2O1 | > 100
5 | 1.03 | 4.42 | 43.8 | 0.51 | 2.52 | O=C1CC2O[C@H](Cc3ccccc3)C(O)C2O1 (single isomer, unassigned) | > 100
